Data published in the RNAGym collection of RNA variant scans (doi:10.1002/anie.201605470).

B1: Osa-1-4 twister ribozyme (parent)
chain: CCGCCUAACACUGCCAAUGCCGGUCCCAAGCCCGGAUAAAAGUGGAGGGGGCGG

Variants of: B1
Experiment: self-cleavage, relative activity (ratio to wild type); higher = more cleavage; co-transcriptional
Outline: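 A DNA template for a 54-nucleotide Oryza sativa twister ribozyme was synthesised with 97 % wild-type base and 1 % of each other base at the 48 positions downstream of the cleavage site. It was transcribed in vitro for 2 h at 37 °C, allowing co-transcriptional self-cleavage, then reverse-transcribed with a template-switching oligonucleotide, PCR-amplified and deep-sequenced. Cleavage status was scored from reads with or without upstream sequence. Relative activity is fraction cleaved normalised to wild type.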
With C14U G13U the self-cleavage was 0.02.
C14U G13C showed a self-cleavage of 0.02.
C15G G22U showed a self-cleavage of 0.09.
With C15G G22A the self-cleavage was 0.16.
C15G G22C showed a self-cleavage of 0.06.
C14U C32U showed a self-cleavage of 0.06.
C14U C32A gave a self-cleavage of 0.04.
C14U C32G showed a self-cleavage of 0.04.
Variant C14U U12C has a self-cleavage of 0.09.
For C14U U12G, the self-cleavage was 0.05.
Variant C14U U12A has a self-cleavage of 0.09.
Work on C15A G35U yielded a self-cleavage of 0.35.
Variant C15A G35A has a self-cleavage of 0.48.
Work on C15A G35C yielded a self-cleavage of 0.09.
For C14U G42A, the self-cleavage was 0.09.
In the case of C14U G42C, the self-cleavage is reported as 0.06.
C14U G42U showed a self-cleavage of 0.03.
For C14U G19C, the self-cleavage was 0.03.
Work on C14U G19A yielded a self-cleavage of 0.09.
With C14U G19U the self-cleavage was 0.05.
C14U G53U gave a self-cleavage of 0.09.
In the case of C14U G53C, the self-cleavage is reported as 0.05.
C14U G53A showed a self-cleavage of 0.11.
Variant C15A G13C has a self-cleavage of 0.04.
In the case of C15A G13U, the self-cleavage is reported as 0.02.
Work on C15A G13A yielded a self-cleavage of 0.04.
In the case of C15U C9A, the self-cleavage is reported as 0.05.
Work on C15U C9G yielded a self-cleavage of 0.14.
C15U C9U showed a self-cleavage of 0.07.
Work on C15G G23A yielded a self-cleavage of 0.14.
In the case of C15G G23U, the self-cleavage is reported as 0.04.
With C15G G23C the self-cleavage was 0.07.
Variant C14U G47U has a self-cleavage of 0.06.
C14U G47A gave a self-cleavage of 0.07.
C14U G47C showed a self-cleavage of 0.06.
In the case of C15G G47C, the self-cleavage is reported as 0.06.
Work on C15G G47A yielded a self-cleavage of 0.08.
For C15G G47U, the self-cleavage was 0.09.
Variant C15A has a self-cleavage of 0.61.
With C15U the self-cleavage was 0.53.
Variant C15G has a self-cleavage of 0.54.
In the case of C14U G34A, the self-cleavage is reported as 0.15.
In the case of C14U G34C, the self-cleavage is reported as 0.08.
C14U G34U showed a self-cleavage of 0.11.
With C15U G22A the self-cleavage was 0.17.
In the case of C15G C26A, the self-cleavage is reported as 0.04.
C15G C26G showed a self-cleavage of 0.11.
With C15G C26U the self-cleavage was 0.11.
C14U C21U gave a self-cleavage of 0.39.
C14U C21A gave a self-cleavage of 0.12.
For C14U C21G, the self-cleavage was 0.06.
In the case of C15G C20G, the self-cleavage is reported as 0.08.
In the case of C15G C20U, the self-cleavage is reported as 0.69.
Variant C15G C20A has a self-cleavage of 0.54.
Work on C15U C52A yielded a self-cleavage of 0.26.
With C15U C52U the self-cleavage was 0.48.
For C15U C52G, the self-cleavage was 0.41.
C14U C26G gave a self-cleavage of 0.07.
Work on C14U C26A yielded a self-cleavage of 0.03.
C14U C26U gave a self-cleavage of 0.11.
With C15G C9U the self-cleavage was 0.11.
C15G C9G gave a self-cleavage of 0.66.
In the case of C15G C9A, the self-cleavage is reported as 0.06.
For C15A C21G, the self-cleavage was 0.07.
Work on C15A C21U yielded a self-cleavage of 0.46.
For C15A C21A, the self-cleavage was 0.15.
With C14U C9A the self-cleavage was 0.12.
For C14U C9U, the self-cleavage was 0.41.
With C14U C9G the self-cleavage was 0.2.
Work on C15A C33G yielded a self-cleavage of 0.03.
In the case of C15A C33U, the self-cleavage is reported as 0.09.
C15A C33A gave a self-cleavage of 0.07.
C14U C33U gave a self-cleavage of 0.08.
Variant C14U C33A has a self-cleavage of 0.04.
Variant C14U C33G has a self-cleavage of 0.03.
Work on C15G C52U yielded a self-cleavage of 0.48.
With C15G C52G the self-cleavage was 0.31.
In the case of C15G C52A, the self-cleavage is reported as 0.21.
With C14U U37C the self-cleavage was 0.57.
Variant C14U U37A has a self-cleavage of 0.5.
C14U U37G gave a self-cleavage of 0.74.
C15A G54C gave a self-cleavage of 0.11.
With C15A G54U the self-cleavage was 0.43.
With C15A G54A the self-cleavage was 0.19.
C15A C26G showed a self-cleavage of 0.06.
In the case of C15A C26A, the self-cleavage is reported as 0.05.
C15A C26U gave a self-cleavage of 0.12.
C14U G51C gave a self-cleavage of 0.04.
In the case of C14U G51U, the self-cleavage is reported as 0.05.
With C14U G51A the self-cleavage was 0.12.
C15A G50U gave a self-cleavage of 0.23.
In the case of C15A G50A, the self-cleavage is reported as 0.38.
C15A G50C gave a self-cleavage of 0.14.
C15G U18C showed a self-cleavage of 0.54.
Variant C15G U18A has a self-cleavage of 0.48.
With C15G U18G the self-cleavage was 0.37.
C15G U24A gave a self-cleavage of 0.07.
Work on C15G U24C yielded a self-cleavage of 0.09.
C15G U24G showed a self-cleavage of 0.02.
C14G U43G showed a self-cleavage of 0.06.
Work on C14G U43C yielded a self-cleavage of 0.07.
In the case of C15G G54U, the self-cleavage is reported as 0.35.
With C15G G54A the self-cleavage was 0.19.
C15G G54C gave a self-cleavage of 0.16.
In the case of C15A C20G, the self-cleavage is reported as 0.06.
Variant C15A C20A has a self-cleavage of 0.52.
With C15A C20U the self-cleavage was 0.65.
With C14U G44U the self-cleavage was 0.14.
Variant C14U G44C has a self-cleavage of 0.33.
With C14U G44A the self-cleavage was 0.59.
In the case of C14U G35C, the self-cleavage is reported as 0.07.
Variant C14U G35U has a self-cleavage of 0.21.
C14U G35A gave a self-cleavage of 0.43.
For C15U G19C, the self-cleavage was 0.12.
C15U G19U showed a self-cleavage of 0.46.
C15U G19A showed a self-cleavage of 1.03.
For C15A G42C, the self-cleavage was 0.08.
In the case of C15A G42U, the self-cleavage is reported as 0.05.
C15A G42A showed a self-cleavage of 0.12.
For C15U G13A, the self-cleavage was 0.05.
With C15U G13C the self-cleavage was 0.02.
In the case of C15U G13U, the self-cleavage is reported as 0.02.
Work on C15U C25U yielded a self-cleavage of 0.08.
With C15U C25A the self-cleavage was 0.03.
Variant C15U C25G has a self-cleavage of 0.04.
Variant C15G C25U has a self-cleavage of 0.12.
Variant C15G C25A has a self-cleavage of 0.05.
For C15G C25G, the self-cleavage was 0.07.
Work on C15A G34C yielded a self-cleavage of 0.11.
C15A G34A gave a self-cleavage of 0.23.
For C15A G34U, the self-cleavage was 0.14.
C15A G51U showed a self-cleavage of 0.07.
In the case of C15A G51C, the self-cleavage is reported as 0.04.
Variant C15A G51A has a self-cleavage of 0.1.
C14U G30C showed a self-cleavage of 0.03.
C14U G30A gave a self-cleavage of 0.79.
Variant C14U G30U has a self-cleavage of 0.03.
With C15G G48C the self-cleavage was 0.05.
With C15G G48A the self-cleavage was 0.05.
In the case of C15G G48U, the self-cleavage is reported as 0.04.
C14U C27U gave a self-cleavage of 0.06.
C14U C27G gave a self-cleavage of 0.06.
For C14U C27A, the self-cleavage was 0.05.
Variant C15G G50U has a self-cleavage of 0.26.
With C15G G50A the self-cleavage was 0.3.
For C15G G50C, the self-cleavage was 0.14.
Variant C15G G51C has a self-cleavage of 0.07.
Work on C15G G51U yielded a self-cleavage of 0.08.
With C15G G51A the self-cleavage was 0.13.
With C15A G44A the self-cleavage was 0.11.
Variant C15A G44C has a self-cleavage of 0.33.
With C15A G44U the self-cleavage was 0.19.
In the case of C15A U43C, the self-cleavage is reported as 0.1.
Work on C15A U43G yielded a self-cleavage of 0.11.
In the case of C15A U43A, the self-cleavage is reported as 0.14.
C14U G50U showed a self-cleavage of 0.18.
Work on C14U G50C yielded a self-cleavage of 0.1.
With C14U G50A the self-cleavage was 0.35.
With C15A G47U the self-cleavage was 0.06.
In the case of C15A G47C, the self-cleavage is reported as 0.04.
In the case of C15A G47A, the self-cleavage is reported as 0.06.
In the case of C14U C52A, the self-cleavage is reported as 0.21.
C14U C52U gave a self-cleavage of 0.52.
Variant C14U C52G has a self-cleavage of 0.28.
Variant C15U C27G has a self-cleavage of 0.06.
Variant C15U C27U has a self-cleavage of 0.08.
Work on C15U C27A yielded a self-cleavage of 0.07.
